The source of these data is publication PMC4021529 (British Journal of Cancer, 2014).

“Also recorded” adds a separate entry of the source.

Data set [1] is described as follows: QTcF interval, triplicate 12-lead ECG. The data set is classed as in vivo, human. The note with it: for maximal mean change (±s.d.) from baseline in QTcF: 2 h post-administration, first two courses.
A further data set deals with advanced solid tumours. The experiment in a line: Objective tumour response. The class given is in vivo, human. The note with it: for median PFS: all dose groups. An outline of the steps: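 Patients with advanced solid tumours at two Taiwanese sites. Test compound given as a 2-h IV infusion on day 1 (schedule A) or days 1 and 8 (schedule B), every 3 weeks. CT or MRI at baseline and at the end of every other course, assessed by RECIST 1.0. PFS estimated by Kaplan–Meier.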

With `CC[C@@H]1C(=O)N(C)c2cnc(Nc3ccc(C(=O)N[C@H]4CC[C@H](N5CCN(CC6CC6)CC5)CC4)cc3OC)nc2N1C(C)C` [volasertib], the “QTcF at 8-h post-dose assessment” value in data set [1] (first course) is listed as “returned to baseline levels”. In data set [1] (in vivo), the “clinically relevant cardiac AEs related to a prolonged QT interval” value is given as “No related clinically relevant cardiac AEs”. In addition, the “maximal mean change (±s.d.) from baseline in QTcF” value in data set [1] (schedule A, 300 mg) is listed as 21.0 (±10.6) ms; in data set [1] (schedule B, 150 mg), 14.9 (±11.7) ms. The “partial responses in the study” value in the data set with advanced solid tumours (59 treated patients, both schedules) is on record as “two pre-treated patients; also recorded: Two partial responses”. Also, in the data set with advanced solid tumours (bladder urothelial cancer with lymph node metastasis, 50 mg schedule B), the “duration of stable disease, individual patient” value is on record as more than 8 months. Further, the “patients with stable disease as best overall response” value was 26 (44.1%) patients (%) in the data set on advanced solid tumours (overall, both schedules); 14 (43.8%) patients (%) with advanced solid tumours (schedule A); 12 (44.4%) patients (%) with advanced solid tumours (schedule B). In addition, the “median PFS” value in the data set on advanced solid tumours (schedule A) was found to be 49 days; with advanced solid tumours (schedule B), 56 days. The “best response of individual patient” value in the data set with advanced solid tumours (ureteral urothelial carcinoma (wild-type FGFR3), 350 mg schedule A, two courses) is recorded as “partial response”.
